The results in this text go back to the RNAGym collection of RNA variant scans (doi:10.1002/anie.201605470).

The chains are these.
B1: Osa-1-4 twister ribozyme (parent)
chain: CCGCCUAACACUGCCAAUGCCGGUCCCAAGCCCGGAUAAAAGUGGAGGGGGCGG

In this data set the parent is B1. In words: self-cleavage, relative activity (ratio to wild type); higher = more cleavage; co-transcriptional. In short, it runs like this: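 The 48 positions downstream of the cleavage site in a 54-nucleotide Oryza sativa twister ribozyme template were synthesised at 97 % wild-type base and 1 % of each other base. The template was transcribed in vitro at 37 °C for 2 h, with self-cleavage allowed during transcription. Reads with or without upstream sequence after deep sequencing marked cleavage status, and relative activity is fraction cleaved normalised to wild type.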
Turning to G54A U37C, the self-cleavage was determined as 0.98.
Take G54A U37G: the self-cleavage worked out at 1.
In the case of G54A U37A it was 0.73.
Take G54A U24G: the self-cleavage came out at 0.03.
G54A U24C: the self-cleavage came out at 0.13.
As to G54A U24A, the self-cleavage came out at 0.13.
For the variant C52U G34C, the self-cleavage stood at 0.65.
The same measure for C52U G34A: 0.93.
Turning to C52U G34U, the self-cleavage was 0.85.
G53C U18C: the self-cleavage worked out at 0.1.
On to G53C U18A, for which the self-cleavage turned out to be 0.09.
On to G53C U18G, for which the self-cleavage was found to be 0.14.
As for G53C U12A, the self-cleavage was found to be 0.07.
The same measure for G53C U12G: 0.04; for G53C U12C: 0.05.
As for G54U U24C, the self-cleavage was determined as 0.23.
In the case of G54U U24G, the self-cleavage turned out to be 0.04.
Regarding G54U U24A, the self-cleavage turned out to be 0.34.
On to G53U U12A, for which the self-cleavage was found to be 0.12.
In the case of G53U U12G it was 0.07; in that of G53U U12C, 0.13; in that of G54U, 1.
In the case of G54C it was 1; in that of G54A, 1.
In the case of C52U G35A it was 0.96.
Take C52U G35U: the self-cleavage is 0.99.
As to C52U G35C, the self-cleavage came to 0.63.
Take C52U U37A: the self-cleavage turned out to be 0.84.
Regarding C52U U37C, the self-cleavage came to 1.07.
Turning to C52U U37G, the self-cleavage came out at 1.06.
Turning to G53U, the self-cleavage came to 0.56.
The same measure for G53C: 0.13.
The same measure for G53A: 0.93; for G53A U12A: 0.28; for G53A U12C: 0.37.
In the case of G53A U12G it was 0.18.
For G53A U43G, the self-cleavage is 0.37.
On to G53A U43A, for which the self-cleavage amounted to 0.64.
Consider G53A U43C, for which the self-cleavage came out at 0.43.
Regarding G53A U24A, the self-cleavage amounted to 0.09.
The same measure for G53A U24G: 0.03.
With G53A U24C, the self-cleavage came to 0.08.
The same measure for G54C U37A: 0.71.
Turning to G54C U37G, the self-cleavage worked out at 1.03.
In the case of G54C U37C it was 1.02; in that of C52U G51C, 0.13.
The same measure for C52U G51A: 0.88; for C52U G51U: 0.54.
As to C52U G44A, the self-cleavage worked out at 1.
On to C52U G44C, for which the self-cleavage is 1.05.
As for C52U G44U, the self-cleavage was 1.02.
With G53C U37A, the self-cleavage stood at 0.06.
The same measure for G53C U37G: 0.15.
In the case of G53C U37C it was 0.11.
The same measure for G53U U43G: 0.13.
With G53U U43A, the self-cleavage is 0.2.
Consider G53U U43C, for which the self-cleavage stood at 0.15.
In the case of G53C G54U it was 0.25.
The same measure for G53C G54A: 0.1.
G53C G54C: the self-cleavage is 0.08.
On to G54C U43G, for which the self-cleavage amounted to 0.76.
Regarding G54C U43A, the self-cleavage amounted to 0.86.
As to G54C U43C, the self-cleavage is 0.6.
The same measure for C52U G49C: 0.07; for C52U G49U: 0.15; for C52U G49A: 0.21.
In the case of C52U U43A it was 1.
As for C52U U43C, the self-cleavage turned out to be 0.62.
With C52U U43G, the self-cleavage came out at 0.88.
As for C52U G30U, the self-cleavage is 0.04.
Take G53U U24A: the self-cleavage stood at 0.06.
G53U U24G: the self-cleavage came out at 0.03.
On to G53U U24C, for which the self-cleavage worked out at 0.06.
Regarding G54C U18A, the self-cleavage worked out at 0.85.
G54C U18G: the self-cleavage came out at 0.77.
In the case of G54C U18C it was 0.91; in that of G53U U18G, 0.39; in that of G53U U18C, 0.3.
In the case of G53U U18A it was 0.41; in that of G54A U18G, 0.71; in that of G54A U18A, 0.88.
On to G54A U18C, for which the self-cleavage was found to be 0.93.
On to C52U G47C, for which the self-cleavage worked out at 0.12.
The same measure for C52U G47A: 0.45; for C52U G47U: 0.4; for G53U U37G: 0.61.
Take G53U U37A: the self-cleavage stood at 0.32.
For the variant G53U U37C, the self-cleavage is 0.55.
In the case of C52U G45C it was 0.07; in that of C52U G45U, 0.17; in that of C52U G45A, 0.54.
For the variant G53U G54A, the self-cleavage was 0.25.
Consider G53U G54U, for which the self-cleavage was 0.46.
Turning to G53U G54C, the self-cleavage was found to be 0.14.
In the case of G54C U12C it was 0.57; in that of G54C U12A, 0.43.
As for G54C U12G, the self-cleavage is 0.32.
In the case of C52U G48C, the self-cleavage is 0.11.
In the case of C52U G48A it was 0.15; in that of C52U G48U, 0.11.
As to G54C U24C, the self-cleavage was determined as 0.11.
As to G54C U24G, the self-cleavage is 0.02.
In the case of G54C U24A, the self-cleavage is 0.07.
The same measure for G53A G54C: 0.66.
Take G53A G54U: the self-cleavage was 0.79.
As for G53A G54A, the self-cleavage is 0.62.
The same measure for G54A U12C: 0.56.
For the variant G54A U12A, the self-cleavage stood at 0.48.
Take G54A U12G: the self-cleavage turned out to be 0.28.
With G54U U37G, the self-cleavage came out at 0.98.
On to G54U U37C, for which the self-cleavage was found to be 1.02.
As to G54U U37A, the self-cleavage worked out at 0.73.
C52U G50A: the self-cleavage stood at 0.97.
The same measure for C52U G50U: 0.98; for C52U G50C: 0.57.
G53A U18C: the self-cleavage is 0.83.
For the variant G53A U18A, the self-cleavage was determined as 0.8.
The same measure for G53A U18G: 0.65; for C52U U18A: 0.97; for C52U U18G: 0.86.
With C52U U18C, the self-cleavage was 1.
Take G54A U43C: the self-cleavage amounted to 0.58.
In the case of G54A U43G, the self-cleavage amounted to 0.69.
In the case of G54A U43A, the self-cleavage was found to be 0.84.
In the case of C52U G54U it was 1.03; in that of C52U G54A, 0.98; in that of C52U G54C, 0.94.
On to C52U G53A, for which the self-cleavage was 1.
The same measure for C52U G53U: 0.9; for C52U G53C: 0.17.
Regarding G53C U43G, the self-cleavage stood at 0.07.
For G53C U43A, the self-cleavage turned out to be 0.08.
As to G53C U43C, the self-cleavage is 0.07.
C52U G42A: the self-cleavage was 0.91.
C52U G42C: the self-cleavage stood at 0.39.
On to C52U G42U, for which the self-cleavage is 0.13.
Consider G54U U18G, for which the self-cleavage was 0.73.
In the case of G54U U18C, the self-cleavage was 0.95.
Consider G54U U18A, for which the self-cleavage was determined as 0.9.
In the case of G54U U12C it was 0.67; in that of G54U U12G, 0.4.
For the variant G54U U12A, the self-cleavage worked out at 0.62.
The same measure for C52U U24C: 0.56; for C52U U24A: 0.33.
In the case of C52U U24G it was 0.03.
Consider G54U U43A, for which the self-cleavage is 0.84.
For the variant G54U U43C, the self-cleavage amounted to 0.7.
Take G54U U43G: the self-cleavage came out at 0.7.
As to G53A U37C, the self-cleavage turned out to be 0.97.
Consider G53A U37A, for which the self-cleavage came out at 0.57.
G53A U37G: the self-cleavage was determined as 0.97.
In the case of C52U U12G, the self-cleavage came out at 0.78.
Turning to C52U U12A, the self-cleavage amounted to 0.99.
Turning to C52U U12C, the self-cleavage came out at 0.65.
The same measure for G53C U24A: 0.04; for G53C U24C: 0.03; for G53C U24G: 0.01.
